The text below walks through data of ChEMBL document CHEMBL4732185, “Synthesis, biological evaluation and structure-activity relationship of novel dichloroacetophenones targeting pyruvate dehydrogenase kinases with potent anticancer activity” (Eur J Med Chem, 2021).

Molecules are shown by their SMILES. The source made the active and inactive calls. No cut-off for these calls is given here.

In assay [1] the test system is A-375. As to the kind of experiment: Induction of apoptosis in human A375 cells assessed as late apoptotic cells at 5 uM after 12 hrs by annexinV-FITC/propidium iodide staining based flow cytometric analysis (reference value: 0.63%). It is filed as functional.
Assay [2] deals with A-375. The assay is described as follows: Induction of mitochondrial membrane depolarization in human A375 cells at 2 to 10 uM after 4 hrs by JC-1 staining based confocal microscopic analysis. Type of assay: functional, cell-based. The settings on record: dose 2-10 µM. The procedure, abridged: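 Mitochondrial membrane potential. A375 cells seeded at 4 × 10^4 cells/mL, grown overnight, then treated at 2, 5 or 10 µM at 37 °C for 4 h. Stained with JC-1 in fresh medium for 15 min at 37 °C, washed three times with cool PBS and imaged by laser scanning confocal microscopy (red J-aggregate vs green monomer).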

Assay [3] has as its system A-375. As to the kind of experiment: Induction of cell cycle arrest in human A375 cells assessed as accumulation at G1 phase at 5 uM after 24 hrs by propidium iodide staining based flow cytometric analysis (reference value: 52.65%). Type of assay: functional.

Turning to `CC(C)(CO)c1ccc(Nc2ccc(C(=O)C(Cl)Cl)cc2[N+](=O)[O-])cc1`, the Activity is on record as 6.88% with A-375 [1] and 66.86% in the assay with A-375 [3]. Moreover, in the assay on A-375 [2], the result was Active.
